ChEMBL document CHEMBL1128173, “Synthesis and structure-activity relationships of substituted 1,4-dihydroquinoxaline-2,3-diones: antagonists of N-methyl-D-aspartate (NMDA) receptor glycine sites and non-NMDA glutamate receptors” (J Med Chem, 1995)

Tests used:
[1] = target: Glutamate receptor ionotropic, AMPA (Rattus norvegicus) (UniProt P19491+P19492+P19493+P19490); assay: Binding affinity against rat brain Non N-methyl-D-aspartate glutamate receptor glutamate site expressed in Xenopus oocyte
How it was run: (§1)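 Oocytes expressing whole rat brain poly(A)+ RNA (~50 ng injected), voltage-clamped with two electrodes 3–10 days after injection and perfused with Ringer pH 7.4. Antagonist perfused ~30 s before agonist, with washout over 1–5 min. Non-NMDA IC50 estimated from partial (three- or four-point) concentration-inhibition curves fit to a logistic equation with a slope factor. Final DMSO 0.03–0.3%.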

[2] = Selectivity for glycine site
[3] = target: Glutamate receptor ionotropic, NMDA 1 (Rattus norvegicus) (UniProt P35439); assay: The compound was tested for binding affinity against NMDA receptor glycine site in Xenopus oocyte
How it was run: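 Xenopus stage V–VI oocytes injected with ~50 ng rat whole-brain poly(A)+ RNA; two-electrode voltage clamp at −70 mV, 3–10 days post-injection, frog Ringer pH 7.4. NMDA fixed at 100 µM, glycine 1 µM; antagonist pre-applied ~30 s with glycine. Amplitude read at the slow second-phase peak; IC50 from 3–4-point inhibition curves fit with slope factor.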

Rattus norvegicus = organism: Rattus norvegicus; assay: The compound was tested for binding affinity against Non N-methyl-D-aspartate glutamate receptor glutamate site expressed in Xenopus oocyte; how it was run: as §1

SMILES	Kb [1] [µM]	Selectivity [2]	Kb [3] [µM]	Kb (Rattus norvegicus) [µM]
O=[N+]([O-])c1c(Br)ccc2nc(O)c(O)nc12	36.3	28		
O=[N+]([O-])c1c(Cl)c(Br)cc2nc(O)c(O)nc12	1.24	170		
O=[N+]([O-])c1c(F)c(Cl)cc2nc(O)c(O)nc12	1.61	81		
O=[N+]([O-])c1c(Cl)cc2nc(O)c(O)nc2c1[N+](=O)[O-]		24	0.042	0.99
Nc1c(Cl)c(Cl)cc2nc(O)c(O)nc12	5.19	88		
Oc1nc2cc(Br)c(C(F)(F)F)cc2nc1O	1.49	5.7		
Oc1nc2cc(Cl)c(Cl)c(Br)c2nc1O	4.11	43		
Oc1nc2ccccc2nc1O	98.2	5.9		
Oc1nc2cc(F)c(Cl)c(F)c2nc1O	13.2	7.3		
O=[N+]([O-])c1cccc2nc(O)c(O)nc12	> 100	> 5.8		
Oc1nc2ccc(Br)cc2nc1O	11.2	4.7		
O=c1[nH]c2cc(Cl)c(Cl)c([N+](=O)[O-])c2[nH]c1=O	1.5	254		
Oc1nc2cc(Cl)c(Cl)cc2nc1O	4.81	13		
Oc1nc2cc(Cl)c(Cl)c(Cl)c2nc1O	4.19	51		
Oc1nc2cc(C(F)(F)F)cc(Br)c2nc1O	4.29	4.2		
O=[N+]([O-])c1c(F)c(Br)cc2nc(O)c(O)nc12	1.4	35		
Oc1nc2cc(F)c(Cl)cc2nc1O	10.8	4.5		
Oc1nc2cc(Br)cc(Br)c2nc1O	6.01	6.8		
O=[N+]([O-])c1c(C(F)(F)F)cc(Cl)c2nc(O)c(O)nc12	> 30			
Nc1c(C(F)(F)F)cc(Cl)c2nc(O)c(O)nc12	63.4			
O=[N+]([O-])c1c(Cl)c(C(F)(F)F)cc2nc(O)c(O)nc12	0.55	15		
Oc1nc2cc(Cl)cc(C(F)(F)F)c2nc1O	4.67	7.6		
O=[N+]([O-])c1c(Br)c(F)cc2nc(O)c(O)nc12	3.45	35		
O=[N+]([O-])c1c(Br)c(Br)cc2nc(O)c(O)nc12		140		0.89
Oc1nc2cc(F)c(F)c(F)c2nc1O	30.4	5.4		
O=[N+]([O-])c1cc(Cl)cc2nc(O)c(O)nc12	8.02	16		

SMILES	Kb [1] [µM]	Selectivity [2]	Kb [3] [µM]	Kb (Rattus norvegicus) [µM]
CC(=O)Nc1c(Cl)c(Cl)cc2nc(O)c(O)nc12	5.57	23		
O=[N+]([O-])c1c(Cl)c(Cl)c(Cl)c2nc(O)c(O)nc12	14.1	11		
O=[N+]([O-])c1c(F)c(F)cc2nc(O)c(O)nc12	6.01	19		
O=[N+]([O-])c1c(Cl)ccc2nc(O)c(O)nc12	36.4	74		
O=[N+]([O-])c1cc(C(F)(F)F)cc2nc(O)c(O)nc12	4.13	13		
Oc1nc2cc(Cl)cc(Cl)c2nc1O	9.27	13		
Oc1nc2cc(F)c(F)cc2nc1O	21.5	4.5		
Oc1nc2cc(Br)cc(C(F)(F)F)c2nc1O	3.4	14		
O=[N+]([O-])c1c(F)c(Cl)c(F)c2nc(O)c(O)nc12	6.56	23		
Oc1nc2cc(Cl)c(Cl)c(C(F)(F)F)c2nc1O	2.66	14		
Oc1nc2cc(C(F)(F)F)cc(C(F)(F)F)c2nc1O	2.21	4.9		
Oc1nc2cc(C(F)(F)F)cc(Cl)c2nc1O	3.7	7.1		
O=[N+]([O-])c1c(Br)c(Cl)cc2nc(O)c(O)nc12	0.95	120		
O=[N+]([O-])c1c(Br)c(C(F)(F)F)cc2nc(O)c(O)nc12	0.47	17		
O=[N+]([O-])c1ccc2nc(O)c(O)nc2c1	1.67	0.7		
Oc1nc2cc(C(F)(F)F)c(Cl)c(Cl)c2nc1O	1.23	6.5		
Oc1nc2c(F)c(F)c(F)c(F)c2nc1O	26.6	8		
Nc1c(Br)c(Br)cc2nc(O)c(O)nc12	3.32	66		
Oc1nc2cc(F)c(F)c(Cl)c2nc1O	17.9	10		
Oc1nc2ccc(Cl)cc2nc1O	16.4	6.3		
Oc1nc2cc(F)c(C(F)(F)F)cc2nc1O	3.78	1.5		
O=[N+]([O-])c1cc2nc(O)c(O)nc2cc1Cl	0.64	2.3		
Oc1nc2cc(Br)c(Br)cc2nc1O	4.05	19		
Oc1nc2cc(F)cc(C(F)(F)F)c2nc1O	16.3	4.8		
Oc1nc2cc(Cl)c(Br)cc2nc1O	5.7	16		
Oc1nc2cc(Cl)c(C(F)(F)F)cc2nc1O	2.55	9.8		
